Published values pooled from the literature.
Lines come from different studies, so protocols differ.
ADRA2C: Alpha-2C adrenergic receptor (ADRA2C, Homo sapiens, UniProt P18825)
ESR1: Estrogen receptor (ESR1, Homo sapiens, UniProt P03372)
M-phase phosphoprotein 8 chromodomain: M-phase phosphoprotein 8, chromodomain (Homo sapiens, UniProt Q99549)

Cc1cc(O)cc(C)c1C[C@H](N)C(=O)N[C@H](C)C(=O)NCC(=O)N[C@@H](Cc1ccc(Cl)cc1)C(=O)N(C)CCC[C@@]1(c2ccc(F)cc2)OCc2cc(C#N)ccc21
Ki (ADRA2C; ligand displacement, radioligand): 240 nM

Oc1ccc(-c2ccc(Cl)cc2)c(Cl)c1
EC50 (ESR1; reporter gene, agonist, luciferase): 100 nM

CCN(CCCC[C@H](NC(=O)[C@H](CC(C)C)NC(=O)[C@H](C)NC(=O)[C@H](Cc1ccco1)NC(=O)c1cccnc1)C(=O)N[C@@H](CO)C(N)=O)C(C)C
IC50 (M-phase phosphoprotein 8 chromodomain; cell-free assay, TR-FRET): 11000 nM

Clc1ccc(-c2ccc(Cl)cc2Cl)cc1
EC50 (ESR1; reporter gene, agonist, luciferase): 27000 nM

CCCCCNC(=N)N/N=C/c1c[nH]c2ccc(OC)cc12
EC50 (5-hydroxytryptamine receptor 1A (HTR1A, Homo sapiens, UniProt P08908); calcium signal, agonist, fluorescence): 18000 nM

CCN(CCCC[C@H](NC(=O)[C@H](Cc1ccc(OC)c(OC)c1)NC(=O)[C@H](C)NC(=O)[C@H](Cc1ccccc1)NC(=O)c1cccnc1)C(=O)N[C@@H](CO)C(N)=O)C(C)C
IC50 (M-phase phosphoprotein 8 chromodomain; cell-free assay, TR-FRET): 1900 nM

C[C@H]1CCC[C@H](O)CCCCCc2cc(O)cc(O)c2C(=O)O1
EC50 (ESR1; reporter gene, agonist, luciferase): 0.134 nM

C[C@H](N)Cn1ncc2ccc3c(c21)CCCO3
Ki (ADRA2C; ligand displacement, radioligand): 24800 nM

CCN(CCCC[C@H](NC(=O)[C@H](CC(C)C)NC(=O)[C@H](C)NC(=O)[C@H](Cc1c(F)c(F)c(F)c(F)c1F)NC(=O)c1cccnc1)C(=O)N[C@@H](CO)C(N)=O)C(C)C
IC50 (M-phase phosphoprotein 8 chromodomain; cell-free assay, TR-FRET): 1600 nM

CC[N+](C)(C)c1cccc(O)c1
IC50 (AChE (Phlebotomus papatasi, UniProt M1F887); enzyme activity, inhibitor): 1180 nM

Oc1ccc(-c2cccc(Cl)c2)cc1Cl
EC50 (ESR1; reporter gene, agonist, luciferase): 8200 nM

CCN(CCCC[C@H](NC(=O)[C@H](CC(C)C)NC(=O)[C@H](C)NC(=O)[C@H](Cc1ccccc1)NC(=O)c1ccc(N(C)C)cc1)C(=O)N[C@@H](CO)C(N)=O)C(C)C
IC50 (M-phase phosphoprotein 8 chromodomain; cell-free assay, TR-FRET): 380 nM

O=C1C[C@@H](c2ccc(O)cc2)Oc2cc(O)ccc21
EC50 (ESR1; reporter gene, agonist, luciferase): 681 nM

O=C(CCCc1ccccc1)OC(CCN1CCN(CCCN(c2ccc(F)cc2)c2ccc(F)cc2)CC1)c1ccccc1 (centres unmarked)
Ki (Norepinephrine transporter (Slc6a2, Rattus norvegicus, UniProt Q9WTR4); ligand displacement, radioligand): > 10000 nM
